Legend:
Mus musculus [1] = organism: Mus musculus; test: Ratio of concentration that reduced cell viability to inhibitory concentration for ConA-induced T cell proliferation; format: functional
[2] = In vitro concentration of compound required to inhibit LPS-induced B cell proliferation to 50% in BALB/c mice; format: functional, cell-based; settings: Mus musculus
Method in brief: (§1)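 Fresh spleen cells from male BALB/c mice (7–9 weeks); 5 × 10^5 cells per well in RPMI 1640 with 10% FBS, penicillin/streptomycin, 37 °C, 5% CO2, 48 h, with test compounds at varied concentrations. Stimulated with 5 µg/mL ConA (T cells) or 10 µg/mL LPS (B cells). Proliferation read as [3H]thymidine uptake over an 8 h pulse (20 kBq/well), scintillation counting. IC50 is the concentration that inhibits proliferation to 50% of control.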

Mus musculus [3] = organism: Mus musculus; test: In vitro concentration of compound required to reduced spleen cell viability to 50% in BALB/c mice; format: functional
Method in brief: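 Male BALB/c mouse spleen cells (7–9 weeks), erythrocytes lysed with ammonium chloride, 5 × 10^5 cells per well in RPMI 1640/10% FBS with antibiotics. Exposed to a range of compound concentrations for 48 h at 37 °C, 5% CO2. MTT (5 mg/mL stock) added for the final 5 h, then SDS/DMF lysis buffer (pH 7.2) for 6–7 h. Absorbance read at 570 nm; CC50 is the concentration reducing viability to 50%.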

Mus musculus [4] = organism: Mus musculus; test: Ratio of concentration that reduced cell viability to inhibitory concentration for LPS-induced B cell proliferation; format: functional
T-cell = test: In vitro concentration of compound required to inhibit ConA-induced T cell proliferation to 50% in BALB/c mice; format: functional, cell-based; settings: Mus musculus; method in brief: as §1

SMILES | Selectivity index (Mus musculus [1]) | IC50 [2] | CC50 (Mus musculus [3]) | Selectivity index (Mus musculus [4]) | IC50 (T-cell)
CC(Oc1cccc(O[C@@H]2OC3OC4(C)CCC5[C@H](C)CC[C@@H]([C@H]2C)[C@@]35OO4)c1)C(=O)O (single isomer, unassigned) | 1 | 1.05 µM | 5.54 µM | 5 | 7.64 µM
C[C@H]1[C@@H](Oc2ccc(OCC(=O)O)cc2)OC2OC3(C)CCC4[C@H](C)CC[C@@H]1[C@@]24OO3 (single isomer, unassigned) | 66 | 5.98 µM | 354 µM | 59 | 5.34 µM
COC(=O)CCc1ccc(O[C@H]2O[C@@H]3OC4(C)CC[C@H]5[C@H](C)CC[C@@H]([C@H]2C)[C@@]35OO4)cc1 (single isomer, unassigned) | 302 | 0.0178 µM | 41.7 µM | 2343 | 0.138 µM
CO[C@H]1O[C@@H]2O[C@@]3(C)CC[C@H]4[C@H](C)CC[C@@H]([C@H]1C)[C@@]24OO3 [ARTEMETHER] | 23 | 1.78 µM | 86 µM | 48 | 3.82 µM
CC(C(=O)O)c1ccc(O[C@H]2O[C@@H]3OC4(C)CCC5[C@H](C)CC[C@@H]([C@H]2C)[C@]53OO4)cc1 (single isomer, unassigned) | 17 | 8.6 µM | 59.6 µM | 7 | 3.6 µM
C[C@@H]1CC[C@H]2[C@@H](C)C(=O)O[C@@H]3O[C@@]4(C)CC[C@@H]1[C@]32OO4 [ARTEMISININ] | 6 | 8.96 µM | 28.3 µM | 3 | 4.43 µM
COc1ccccc1OC(=O)C(C)Oc1cccc(O[C@H]2O[C@@H]3OC4(C)CC[C@H]5[C@H](C)CC[C@@H]([C@H]2C)[C@@]35OO4)c1 (single isomer, unassigned) | 1 | 0.57 µM | 2.99 µM | 5 | 4.12 µM
CCOC(=O)CNC(=O)c1ccc(O[C@H]2O[C@@H]3O[C@]4(C)CC[C@H]5[C@H](C)CC[C@@H]([C@H]2C)[C@@]35OO4)cc1 | 51 | 0.0537 µM | 130 µM | 2421 | 2.53 µM
C[C@H]1[C@@H](Oc2ccc(CCC(=O)O)cc2)O[C@@H]2OC3(C)CC[C@H]4[C@H](C)CC[C@@H]1[C@@]24OO3 (single isomer, unassigned) | 3 | 0.107 µM | 10.4 µM | 97 | 4 µM
C[C@H]1[C@H](OC(=O)CCC(=O)O)O[C@@H]2O[C@@]3(C)CC[C@H]4[C@H](C)CC[C@@H]1[C@@]24OO3 [ARTESUNATE] | 7 | 0.989 µM | 32.9 µM | 33 | 4.58 µM
CC(Oc1cccc(OC2O[C@@H]3O[C@]4(C)CC[C@H]5[C@H](C)CC[C@@H]([C@H]2C)[C@@]35OO4)c1)C(=O)O (some centres not stated) | 4 | 0.74 µM | 35.1 µM | 47 | 8.6 µM
C[C@H]1[C@@H](Oc2ccc(OCC(=O)OCCN(C)C)cc2)O[C@@H]2OC3(C)CC[C@H]4[C@H](C)CC[C@@H]1[C@@]24OO3 (single isomer, unassigned) | 1 | 0.0496 µM | 2.08 µM | 42 | 1.96 µM
CCOC(=O)C(C)Oc1cccc(O[C@H]2O[C@@H]3OC4(C)CC[C@H]5[C@H](C)CC[C@@H]([C@H]2C)[C@@]35OO4)c1 (single isomer, unassigned) | 1 | 0.56 µM | 2.99 µM | 5 | 3.59 µM
CC(Oc1ccc(OC2O[C@@H]3OC4(C)CC[C@H]5[C@H](C)CC[C@@H]([C@H]2C)[C@@]35OO4)cc1)C(=O)O (single isomer, unassigned) | >14 | 0.86 µM | > 100 µM | >116 | 7.27 µM
C/C=C/C[C@@H](C)[C@@H](O)[C@H]1C(=O)N[C@@H](CC)C(=O)N(C)CC(=O)N(C)[C@@H](CC(C)C)C(=O)N[C@@H](C(C)C)C(=O)N(C)[C@@H](CC(C)C)C(=O)N[C@@H](C)C(=O)N[C@H](C)C(=O)N(C)[C@@H](CC(C)C)C(=O)N(C)[C@@H](CC(C)C)C(=O)N(C)[C@@H](C(C)C)C(=O)N1C [CYCLOSPORINE] | 963 | – | – | 7 | –
C[C@H]1[C@@H](Oc2cccc(OC(=O)CCC(=O)O)c2)O[C@@H]2O[C@]3(C)CCC4[C@H](C)CC[C@@H]1[C@]42OO3 (some centres not stated) | 161 | 0.265 µM | 52.7 µM | 199 | 0.327 µM
COC(=O)Cc1ccc(O[C@H]2O[C@@H]3OC4(C)CCC5[C@H](C)CC[C@@H]([C@H]2C)[C@]53OO4)cc1 (single isomer, unassigned) | 11 | 0.179 µM | 8 µM | 45 | 0.713 µM
CCOC(=O)C(C)Oc1ccc(OC2O[C@@H]3OC4(C)CCC5[C@H](C)CC[C@@H]([C@H]2C)[C@]53OO4)cc1 (single isomer, unassigned) | >385 | 0.85 µM | > 100 µM | >118 | 0.26 µM
CCOC(=O)C(C)Oc1cccc(OC2OC3OC4(C)CC[C@H]5[C@H](C)CC[C@@H]([C@H]2C)[C@@]35OO4)c1 (single isomer, unassigned) | 1 | 0.35 µM | 1.36 µM | 4 | 1.73 µM
COC(=O)COc1ccc(O[C@H]2OC3OC4(C)CC[C@H]5[C@H](C)CC[C@@H]([C@H]2C)[C@@]35OO4)cc1 (single isomer, unassigned) | 848 | 0.00727 µM | 207 µM | 28473 | 0.244 µM
C[C@H]1[C@@H](Oc2ccc(CC(=O)O)cc2)O[C@@H]2O[C@]3(C)CCC4[C@H](C)CC[C@@H]1[C@]42OO3 (some centres not stated) | >9 | 10.2 µM | > 100 µM | >10 | 11.8 µM
COc1ccccc1OC(=O)C(C)Oc1ccc(O[C@H]2O[C@@H]3OC4(C)CC[C@H]5[C@H](C)CC[C@@H]([C@H]2C)[C@@]35OO4)cc1 (single isomer, unassigned) | 17 | 0.27 µM | 39.1 µM | 145 | 2.33 µM
COC(=O)C(C)c1ccc(O[C@H]2O[C@@H]3OC4(C)CC[C@H]5[C@H](C)CC[C@@H]([C@H]2C)[C@@]35OO4)cc1 (single isomer, unassigned) | 477 | 0.78 µM | 6.53 µM | 8 | 0.0137 µM
